Square brackets hold non-standard residues; d marks the D form. Peptide text beside a SMILES is read from it. * marks the point of attachment. X1 = CC(=O)N[C@@H]1[C@@H](O[C@@H]2O[C@H](CO)[C@H](O)[C@H](O)[C@H]2O)[C@@H](O)[C@@H](CO[C@@H]2O[C@H](CO)[C@@H](O[C@@H]3O[C@H](CO)[C@H](O)[C@H](O[C@]4(C(=O)O)C[C@H](O)[C@@H](NC(C)=O)[C@H]([C@H](O)[C@H](O)CO)O4)[C@H]3O)[C@H](O[C@@H]3O[C@@H](C)[C@@H](O)[C@@H](O)[C@@H]3O)[C@H]2NC(C)=O)O[C@@H]1*; Phe(4-CH2SO3H) = N[C@@H](Cc1ccc(CS(=O)(=O)O)cc1)C(=O)O; Mca = COc1ccc2c(CC(=O)*)cc(=O)oc2c1
Assays:
P-selectin [1] = conditions: P-selectin inhibitor; cited from earlier work
[2] = test system: human platelet-monocyte aggregation; conditions: cited from earlier work
human P-selectin = human P-selectin (Homo sapiens, UniProt P16109); assay: Biacore binding assay, human P-selectin; conditions: from Kd 22 nM
mouse P-selectin = mouse P-selectin (Mus musculus, UniProt Q01102); assay: Biacore binding assay, mouse P-selectin; conditions: printed as fold lower
L-Sel-Ig = assay: Biacore binding assay, L-selectin
Outline: (§1)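 Biotinylated test glycopeptide was captured on a streptavidin-coated sensor chip at low (< 5 RU) or high (60 RU) density. P-, L- or E-selectin-Ig was applied at 2.5–60 μg/mL. Kinetic parameters were fitted to a 1:1 binding model. Affinity relative to P-Sel-Ig was estimated by comparing binding at the two capture densities.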

E-Sel-Ig = assay: Biacore binding assay, E-selectin
Outline: as §1

P-selectin [3] = assay: Microarray binding of glycopeptide mimics to selectin-Ig chimeras; set-up: species or system human and mouse; conditions: selectin-Ig chimeras 5-20 μg/mL, Alexa-488 anti-human IgG
[4] = Temperature- and pH-dependent stability by RP-HPLC; format: physicochemical
[5] = target: human L-selectin Fc chimera (Homo sapiens, UniProt P14151); assay: Flow cytometry, L-selectin Fc chimera binding to human U937; format: cell-based; conditions: read-out: IC50, inhibition of PSGL-1/L-selectin interactions; human leukocytes (human U937)
E-selectin Fc chimera = assay: Flow cytometry, E-selectin Fc chimera binding to leukocytes; format: cell-based, human and mouse; conditions: GSnP-6 0 - 30 μM
Outline: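 Cells were heparinized mouse blood (cardiac puncture), citrated human blood, or cultured U937. They were incubated with test compound (0–30 μM) and species-matched selectin Fc chimera (2 μg/mL), then PE anti-Fc (1:100). Read-out was flow-cytometric MFI, expressed as percent inhibition versus PBS control, in triplicate. KPL1 and 4RA10 anti-PSGL-1 antibodies served as specificity checks.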

[6] = test system: human neutrophil and monocyte rolling and arrest on ICAM-1/P-selectin substrate; assay: In vitro flow assay on ICAM-1/P-selectin substrate under shear; format: cell-based
Outline: (§2)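 Aminosilanized glass was coated with human ICAM-1-Fc plus P- or E-selectin-Fc (5 μg/mL, 1 h). Human blood cells from healthy donors were density-separated and suspended in HEPES-buffered salt solution. Cells were exposed 10 min to PBS or test compound (up to 30 μM), then perfused at 2 dynes/cm2. Video ran 2 min at 7.5 frames/s. Centroids were tracked over 10 s; < 1 μm/s counted as arrested; capture and rolling velocity scored.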

[7] = test system: leukocyte rolling and arrest on substrates coated with ICAM-1 and E-selectin; assay: In vitro flow assay on ICAM-1/E-selectin substrate under shear; format: cell-based, human; conditions: concentrations as high as 30 μM
Outline: as §2

[8] = test system: leukocyte rolling in cremaster venules; assay: Intravital microscopy of mouse cremaster, leukocyte rolling; format: in vivo; conditions: 4 μmol/kg IV
Outline: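 Mice under IP ketamine/xylazine/atropine were kept on a 37°C blanket. Test compound (4 μmol/kg in saline) or saline was given through a jugular cannula. The cremaster was superfused with bicarbonate-buffered saline (5% CO2 in N2). Venules 30–40 μm were viewed 15–25 min post-surgical stimulation, seven per mouse. Velocities of 5–10 rolling leukocytes per venule were tracked over 2 s; mean and median were taken.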

[9] = test system: platelet-leukocyte aggregate formation; assay: Platelet-leukocyte aggregates in human whole blood, dual-label flow cytometry; format: cell-based; conditions: 40 μM, PAR1-activating peptide
Outline: (§3)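 Anticoagulated whole blood was treated with 40 μM test compound at room temperature. Stimulation used PAR1-activating peptide 40 μM (human) or PAR4-activating peptide 200 μM (mouse). Staining was anti-CD42a-PE/anti-CD45-APC (human) or anti-CD41-PE/anti-CD45-APC (mouse). CD45+ neutrophils and monocytes were gated by side scatter and scored as % platelet-positive. Saline and anti-CD62P (5 μg/mL) were controls. Samples were run in triplicate.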

[10] = test system: platelet-leukocyte aggregate formation; assay: Platelet-leukocyte aggregates in mouse whole blood, dual-label flow cytometry; format: cell-based; conditions: 40 μM, PAR4-activating peptide
Outline: as §3

[11] = test system: platelet-neutrophil binding and platelet aggregation in venules; assay: TNF-α-induced venular inflammation, cremaster intravital microscopy; format: in vivo; conditions: 3 hr after TNF-α; GSnP-6 4 μmol/kg IV, antibody 75 μg/mouse IV
Outline: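 Male C57BL/6 mice, 6–8 weeks old, received intrascrotal TNF-α (0.5 μg) 3 h before cremaster preparation. Just before imaging, test compound (4 μmol/kg), anti-CD62P or saline was given via jugular cannula. Labels were Dylight 649 anti-CD42b (platelets) and Alexa 488 anti-Gr-1 (neutrophils). Venules 30–45 μm (8–10/mouse, 5 mice) were imaged over 2 min. Platelet signal was taken as AUC normalized to vessel area, reported as median integrated fluorescence.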

[12] = Biacore, compared with P-selectin
[13] = fold lower, densities < 5 RU vs 60 RU

O=C(O)c1c(O)c(Cc2ccc(Cl)cc2)nc2c3c(ccc12)CCCC3 [PSI-697]
Kd (P-selectin [1]): ~200 µM
inhibition of human platelet-monocyte aggregation (in words) [2]: only weakly inhibits

COc1ccc2c(CC(=O)NCCCC[C@H](N)C(=O)N[C@@H](CCC(=O)O)C(=O)N[C@@H](Cc3ccc(CS(=O)(=O)O)cc3)C(=O)N[C@@H](CCC(=O)O)C(=O)N[C@@H](Cc3ccc(CS(=O)(=O)O)cc3)C(=O)N[C@@H](CC(C)C)C(=O)N[C@@H](CC(=O)O)C(=O)N[C@@H](Cc3ccc(CS(=O)(=O)O)cc3)C(=O)N[C@@H](CC(=O)O)C(=O)N[C@@H](Cc3ccccc3)C(=O)N[C@@H](CC(C)C)C(=O)N3CCC[C@H]3C(=O)N[C@@H](CCC(=O)O)C(=O)N[C@H](C(=O)N[C@@H](CCC(=O)O)C(=O)N3CCC[C@H]3C(=O)N[C@@H](CC(C)C)C(=O)O)[C@@H](C)O[C@H]3O[C@H](CO[C@@H]4O[C@H](CO)[C@@H](O[C@@H]5O[C@H](CO)[C@H](O)[C@H](O[C@]6(C(=O)O)C[C@H](O)[C@@H](NC(C)=O)[C@H]([C@H](O)[C@H](O)CO)O6)[C@H]5O)[C@H](O[C@@H]5O[C@@H](C)[C@@H](O)[C@@H](O)[C@@H]5O)[C@H]4NC(C)=O)[C@H](O)[C@H](O[C@@H]4O[C@H](CO)[C@H](O)[C@H](O)[C@H]4O)[C@H]3NC(C)=O)cc(=O)oc2c1 [GSnP-6] (H-K(Mca)E[Phe(4-CH2SO3H)]E[Phe(4-CH2SO3H)]LD[Phe(4-CH2SO3H)]DFLPET(X1)EPL-OH; N-terminus and C-terminus assumed)
experimental interaction energy with P-selectin (human P-selectin): -10.5 kcal/mol
Kd to murine P-selectin relative to human P-selectin (mouse P-selectin): ~ 9 fold
binding to L-selectin (in words) (L-Sel-Ig; [12]): lower affinity
affinity of L-Sel-Ig for immobilized GSnP-6 relative to P-Sel-Ig (L-Sel-Ig; [13]): ~ 25 fold
binding to E-selectin (in words) (E-Sel-Ig; [12]): lower affinity
affinity of E-Sel-Ig for immobilized GSnP-6 relative to P-Sel-Ig (E-Sel-Ig; [13]): ~ 25 fold
microarray binding to P-selectin (in words) (P-selectin [3]): bound to P-selectin more strongly than to E- or L-selectin
stability at low pH ([4]; pH 5, T = 37°C): without observed degradation products
stability at high temperature ([4]; pH 7.5, T = 60°C): without observed degradation products
IC50 [5]: ~30 µM
inhibition of E-selectin interactions (in words) (E-selectin Fc chimera): not observed
inhibition of rolling and arrest ([6]; 6 μM, human neutrophils and monocytes): 80%
IC50 ([6]; read-out: IC50, inhibition of neutrophil capture in shear flow, human neutrophils, 2 dynes/cm^2): 5 µM
leukocyte rolling and arrest on ICAM-1 and E-selectin (in words) [7]: did not perturb
increase in median rolling velocities vs saline [8]: 2 fold
mean leukocyte rolling velocity ([8]; 15-25 min after surgical stimulation): 74.9 ± 3.4 μm/s
inhibition of platelet-monocyte aggregate formation [9]: 72%
inhibition of platelet-neutrophil aggregate formation [9]: 65%
inhibition of platelet-monocyte aggregate formation [10]: 47%
inhibition of platelet-neutrophil aggregate formation [10]: 42%
platelet accumulation, median integrated platelet fluorescence (in words) [11]: limited platelet signal
platelet aggregation and platelet-PMN binding (in words) [11]: significantly reduced
